Sampled rows, rich in hits. Any-hit rate of the full collection: about 4.6%.
OX1R antag-1 = blocks the human orexin 1 receptor; O43613; OX1R-expressing cells, FRET antagonist read-out; inhibition, % at 6.6 µM; actives 1.8% (n = 330,000); AID 485270; in the data active means inhibition mostly above about 38%, no sharp cut-off; inactive means mostly below about 40%;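 further: 0% = agonist challenge alone and 100% = reference antagonist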
Target sequence (O43613 whole entry, looked up): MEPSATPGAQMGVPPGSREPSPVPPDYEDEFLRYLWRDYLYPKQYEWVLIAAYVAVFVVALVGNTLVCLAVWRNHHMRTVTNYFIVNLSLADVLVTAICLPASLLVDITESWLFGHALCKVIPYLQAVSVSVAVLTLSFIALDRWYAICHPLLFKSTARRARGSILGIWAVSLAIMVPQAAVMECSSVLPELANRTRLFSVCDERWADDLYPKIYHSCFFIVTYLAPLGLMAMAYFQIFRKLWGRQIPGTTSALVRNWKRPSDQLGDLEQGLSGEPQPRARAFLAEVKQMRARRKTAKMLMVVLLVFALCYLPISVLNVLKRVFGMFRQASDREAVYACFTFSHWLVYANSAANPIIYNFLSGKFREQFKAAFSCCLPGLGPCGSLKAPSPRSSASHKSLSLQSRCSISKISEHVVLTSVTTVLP
TAAR1 ag = agonists of human TAAR1 | actives 0.99% (n = 360,000) | CHO RD-HGA16 TAAR1, Fluo-8 calcium fluorescence; vehicle wells 0%, saturating PEA agonist 100% | AID 624467 | Q96RJ0 | activation, % at 3 µM;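 active means activation above the mean activation of all test compounds in the run plus 3 SD, cut at about 38% in these data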
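test system = CHO RD-HGA16 cells carrying human TAAR1 plus Gα16 | schedule = 17-24 h seeding, 75 min 37 °C dye, 30 min RT | compound dosing = 3 µM single concentration | control set = DMSO and PEA EC100 | replicates = n 1 | signal = Fluo-8 fluorescence, 5 s baseline then 140 s kinetic read | measure = percent activation vs PEA EC100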
OX1R antag-2 = human HCRTR1 antagonism. O43613. CHO/OX1R cells, Fluo-8 calcium fluorescence, orexin A. inhibition, % at 5 µM. actives 0.43% (n = 330,000). AID 434989;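 active means inhibition above its plate's threshold, mean inhibition of all tested compounds on the plate plus 3 SD, cut at about 37% in these data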;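 further: 0% = orexin A challenge wells and 100% = SB-334867-A antagonist wells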
CHO parental Ca = counter-screen: ATP calcium response change in parental CHO cells; parental CHO-K1, ATP-induced calcium, Fluo-8 fluorescence; inhibition, % at 5.6 µM; actives 0.63% (n = 330,000); AID 463079;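 active means inhibition above that plate's mean sample inhibition plus 3 SD, cut at about 26% in these data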;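 further: 0% = ATP-challenged DMSO wells and 100% = DMSO wells without ATP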
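Test system: untransfected parental CHO cell line; also added: ATP stimulus; dosing: 5.6 µM, single dose; signal: calcium-sensitive Fluo-8 fluorescence; measure: percent inhibition of ATP-evoked calcium rise, normalized to controls; benchmarks: low control ATP plus DMSO, high control DMSO only; replication: one well per compound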
GPR7 antag = antagonists of human GPR7 (neuropeptides B/W receptor 1); P48145; GPR7-expressing cells, fluorescence antagonist assay; inhibition, % at 4.4 µM; actives 1.1% (n = 290,000); AID 1861; in the data active means inhibition above about 16%, passing the limit was not always enough;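 further: cells stimulated with the agonist NPW; 0% = agonist with vehicle and 100% = vehicle without agonist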
TAAR1 antagonist = human TAAR1 antagonism; Q96RJ0; actives 1.5% (n = 360,000); CHO RD-HGA16 TAAR1, Fluo-8 calcium fluorescence, antagonist; inhibition, % at 3 µM; AID 624466;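 active means inhibition above a per-plate cutoff, the mean inhibition of test compounds on that plate plus 3 SD, cut at about 49% in these data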;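 further: 0% = DMSO plus EC80 beta-PEA response and 100% = DMSO alone without agonist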
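System: RD-HGA16 CHO cells with stable hTAAR1 and Gα16 | Probe or stimulus: EC80 β-phenethylamine stimulus | Dosing: 3 µM, single point | Times: Dye loading 75 min at 37 °C, then 30 min room temperature | Measured by: Fluo-8 calcium-sensitive fluorescence | Read-out basis: % inhibition of agonist calcium response | Replicates: n of 1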
The depositor's hits bear a star; / = no result given; ! = repeats disagree.

SMILES	OX1R antag-1	TAAR1 ag	OX1R antag-2	CHO parental Ca	GPR7 antag	TAAR1 antagonist
O=C(CCc1ccccc1)NC(NC(=S)Nc1ccc(Cl)cc1)C(Cl)(Cl)Cl (centres undefined)	66	17	33	41*	-6	2
CC(O)C(NS(=O)(=O)c1ccc(Cl)cc1)C(=O)OCC(=O)c1c[nH]c2ccccc12 (centres undefined)	1	19	7	16	15	58*
CN1CCN(c2ccc([N+](=O)[O-])cc2/C=N/NC(=O)c2cccc([N+](=O)[O-])c2)CC1	66*	2	-29	-16	-3	-8
Nc1c(N2CCCC2)cc(Cl)c2nonc12	40*	/	4	4	-10	/
C/C(=C\c1ccc(C)o1)C(=O)c1c(C)cc(C)[nH]c1=O	5	5	1	0	20*	1
COc1cccc2cc(C(=O)NCCN3CCOCC3)c(=O)oc12	39*	4	-5	-13	-7	-13
COC(=O)C[C@H]1CC[C@@H](NC(=O)C2CC2)[C@@H](CO)O1	/	0	/	/	/	11
COCCN(C(=O)c1csnn1)C(C(=O)NC1CCCCC1)c1ccc(C)cc1 (centres undefined)	11	-3	-17	-15	-6	-1
CCCc1nc2sc3ccccc3c(=O)c2c(=O)n1Cc1ccco1	/	68*	/	/	-9	1
CC(CCc1ccccc1)NC(=O)Cc1ccccc1 (centres undefined)	10	11	-15	-11	-8	-1
CCOc1ncccc1C(=O)Nc1nnc(C2CC2)s1	74*	3	9	-12	0	5
C[C@@H]1CN([C@@H](C)CO)S(=O)(=O)c2ccc(-c3ccc(C#N)cc3)cc2O[C@@H]1CN(C)Cc1ccccn1	/	12	/	/	/	56*
C=CCn1c(C)cc(C(=O)CSc2nc3ccccc3c(=O)[nH]2)c1C	61*	17	55*	55*	-6	67*
CC(=O)Nc1cccc(C(=O)/C=C/c2ccc(Br)cc2)c1	9	23	-30	-11	20*	7
COc1ccccc1NC(=O)Nc1nc(C(N)CCc2ccccc2)cs1 (centres undefined)	/	8	/	/	/	9
CCCCc1c(-c2ccccc2OC)ncn1Cc1ccccc1	/	4	/	/	/	18
CCOC(=O)c1nn(-c2ccccc2C)c(=O)c2c(N)scc12	9	2	-14	-2	-1	-41
Cc1noc(C)c1S(=O)(=O)N(CC(=O)NCc1ccc2c(c1)OCO2)c1ccc(C(C)C)cc1	8	-3	-8	-13	-12	-17
Cc1cccc(NC(=O)c2ccccc2O)c1C	20	6	-3	-3	12	8
Nc1[nH]c(C(=O)c2ccc(Br)cc2)c(-c2ccc(F)cc2)c1C(=O)NCCc1c[nH]c2ccccc12	/	1	/	/	/	-8
CCOc1ccc(NC(=O)c2c(OC)cccc2OC)cc1	16	2	-26	-4	-2	3
O=C(COC(=O)c1ccccc1Cc1ccccc1)Nc1ccc(SC(F)F)cc1	26	3	6	42*	0	28
COc1ccc(-c2cc(-c3nnc(COC(=O)C4CC4)o3)c3ccccc3n2)cc1OC	19	9	-13	-2	-8	52*
CC(C)c1ccc(NC(=O)C2CCCN2S(=O)(=O)c2ccccc2F)cc1 (centres undefined)	37*	4	21	-14	/	-10
O=C(Nc1ccc2c(c1)CCC2)C1CCN(c2c3c(nc4ncnn24)CCC3)CC1	21	13	-33	-28	-25	-14
SMILES	OX1R antag-1	TAAR1 ag	OX1R antag-2	CHO parental Ca	GPR7 antag	TAAR1 antagonist
COc1ccc(NC(=O)c2ccc3c(=O)n(-c4ccc(OC)cc4OC)c(=S)[nH]c3c2)c(OC)c1	9	20	-1	5	4	33
Cc1cccn2c(=O)c3cc(C(=O)NC4CCCC4)c(=N)n(CC4CCCO4)c3nc12 (centres undefined)	55*	0	-26	-18	-4	8
O=C(C(=O)N1CCN(C(=O)C2CCC2)CC1)c1cccc(C(F)(F)F)c1	/	0	/	/	/	-11
O=C(O)CCNc1cc(N2CCN(C(=O)c3ccco3)CC2)c2noc3c2c1C(=O)c1ccccc1-3	76*	6	-25	-2	-10	2
O=C1c2cccc3cccc(c23)C(=O)N1CCCn1ccnc1	55*	3	6	-3	/	-8
CCCn1c(=O)c(C(=O)NCCc2ccc(Cl)cc2)c(O)c2ccccc21	/	0	/	/	-23	-1
O=C(NC1CCCC1)c1ccc([N+](=O)[O-])s1	61*	4	-33	4	-5	-20
Cc1cccc(NC(=O)c2ccc(N3C(=O)C4C5C=CC(C6CC56)C4C3=O)cc2)c1 (centres undefined)	18	12	33	46*	14	68*
CCOC(=O)/C(C#N)=C\c1ccc(OC)c(OC)c1	38	-1	-17	0	-5	19
O=C(CN1CCC(c2nc3ccccc3s2)CC1)N1CCCCC1	13	0	-24	-20	-4	9
COc1ccc(-c2oc3c(OC)c(OC)c(OC)c(O)c3c(=O)c2OC)cc1OC	15	1	-25	-20	-22	38
O=c1[nH]c(CSc2ncnc3sccc23)nc2ccccc12	13	-1	-23	-18	-8	5
CCOC(=O)c1csc(NC(=O)CSc2nnnn2-c2ccc(OCC)cc2)n1	/	40*	/	/	-6	2
Cc1cccc(NC(=O)CSc2nc3ccccc3c(=O)n2C)c1C	/	6	/	/	/	20
Cc1sc2ncnc(N3CCC(C(=O)Nc4ccccc4C(C)(C)C)CC3)c2c1C	27	9	-31	2	/	26
O=C(NCC[C@H]1CC[C@@H](NC(=O)C2CCOCC2)[C@@H](CO)O1)Nc1ccc(Cl)cc1	/	2	/	/	/	-7
Cc1cc(=O)[nH]c(SCC(=O)NCCC2=CCCCC2)n1	13	41*	-25	-17	-5	3
Cc1ccc2nc(-c3cccc(Br)c3)c(Cc3ccsc3)n2c1	/	0	/	/	/	-15
CN1CCN(C(=O)c2cc([N+](=O)[O-])cc([N+](=O)[O-])c2)CC1	63*	1	-12	10	-7	-8

Screening data: PubChem, The Scripps Research Institute Molecular Screening Center
